{"data": "Results gathered from unrelated publications", "mode": "inhibitor", "MAL12": "Alpha-glucosidase MAL12 (MAL12, Saccharomyces cerevisiae S288c, UniProt P53341)", "FABP1": "Fatty acid-binding protein, liver (FABP1, Homo sapiens, UniProt P07148)", "SLC22A6": "Solute carrier family 22 member 6 (SLC22A6, Homo sapiens, UniProt Q4U2R8)", "SQLE": "Squalene monooxygenase (SQLE, Homo sapiens, UniProt Q14534)", "note": "Each line is one published result; the experiments were not run side by side."}
{"SMILES": "CC(=O)C1=C(C)n2c(=O)c3ccccc3c(=O)n2C1c1cn(-c2ccccc2)nc1-c1ccc(Br)cc1 (centres unmarked)", "target": "MAL12", "test": "enzyme activity, absorbance", "IC50": "18.6 µM"}
{"SMILES": "Cc1cc(/C=C2\\Oc3cc(OCC4CC4)ccc3C2=O)cc(C)c1OC(C)(C)C(=O)O", "target": "FABP1", "test": "cell-free assay, fluorescence", "conditions": "pH 7.4", "IC50": "3.6 µM"}
{"SMILES": "C[C@H]1CN(C(=O)Nc2ccc(C(F)(F)F)cc2)CCN1c1ccnc(Nc2cccc(O)c2)n1", "target": "MAL12", "test": "enzyme activity, absorbance", "conditions": "pH 6.9", "IC50": "2.05 µM"}
{"SMILES": "COc1ccc2c(c1)O/C(=C\\c1cc(C)c(OC(C)(C)C(=O)O)c(C)c1)C2=O", "target": "FABP1", "test": "cell-free assay, fluorescence", "conditions": "pH 7.4", "IC50": "9 µM"}
{"SMILES": "CC(C)NC(=O)COc1cccc(-c2nc(Nc3ccc4[nH]ncc4c3)c3ccccc3n2)c1", "target": "SLC22A6", "test": "transporter uptake, radiometric", "system": "HEK293", "IC50": "> 1 µM"}
{"SMILES": "O=C(O)[C@H]1O[C@@H](Oc2cc3oc(-c4ccccc4)cc(=O)c3c(O)c2O)[C@H](O)[C@@H](O)[C@@H]1O", "target": "SQLE", "test": "enzyme activity, radiometric", "IC50": "2.5 µM"}
{"SMILES": "COc1ccc(Cl)cc1C(=O)NCCc1ccc(S(=O)(=O)NC(=O)NC2CCCCC2)cc1", "target": "SLC22A6", "test": "transporter uptake, fluorescence", "IC50": "2.4 µM"}
{"SMILES": "O=c1cc(-c2ccccc2)oc2cc(O)cc(O)c12", "target": "SQLE", "test": "enzyme activity, radiometric", "IC50": "4.47 µM"}
{"SMILES": "N=C(N)c1ccc2cc(OC(=O)c3ccc(N=C(N)N)cc3)ccc2c1", "target": "Coagulation factor IX (F9, Homo sapiens, UniProt P00740)", "test": "enzyme activity", "IC50": "0.086 µM"}
{"SMILES": "C[C@H]1CN(C(=O)Nc2ccc(C(F)(F)F)cc2)CCN1c1ccnc(Nc2ccc(Cl)c(O)c2)n1", "target": "MAL12", "test": "enzyme activity, absorbance", "conditions": "pH 6.9", "IC50": "0.44 µM"}
{"SMILES": "C[C@H]1CN(C(=O)CC#N)[C@]12CCN(c1ncnc3[nH]ccc13)C2", "target": "SLC22A6", "test": "transporter uptake", "IC50": "1.59 µM"}
{"SMILES": "CC[N+](CC)(CC)Cc1ccccc1.CC[N+](CC)(CC)Cc1ccccc1.[Br][Co-2]([Br])([Br])[Br]", "target": "Tyrosine-protein phosphatase non-receptor type 1 (PTPN1, Homo sapiens, UniProt P18031)", "test": "enzyme activity", "IC50": "10.9 µM"}
{"SMILES": "CC(CN1CCN(CCOCCO)CC1)CN1c2ccccc2Sc2ccccc21 (centres unmarked)", "target": "SQLE", "test": "enzyme activity, absorbance", "conditions": "pH 7.4, with preincubation", "IC50": "10 µM"}
{"SMILES": "C[C@H]1CN(C(=O)Nc2ccc(C(F)(F)F)cc2)CCN1c1ccnc(Nc2ccc(Cl)cc2)n1", "target": "MAL12", "test": "enzyme activity, absorbance", "conditions": "pH 6.9", "IC50": "1.1 µM"}
{"SMILES": "CCCOc1ccc2c(c1)O/C(=C\\c1ccc(OC(C)(C)C(=O)O)cc1)C2=O", "target": "FABP1", "test": "cell-free assay, fluorescence", "conditions": "pH 7.4", "IC50": "9.4 µM"}
{"SMILES": "N#Cc1ccc2c(c1)N(CCCN1CCC(O)CC1)c1ccccc1S2", "target": "SQLE", "test": "enzyme activity, absorbance", "conditions": "pH 7.4, with preincubation", "IC50": "1.55 µM"}
{"SMILES": "COc1ccc(NC(=O)N2CCN(c3ccnc(Nc4ccc(Cl)cc4)n3)[C@H](C)C2)cc1", "target": "MAL12", "test": "enzyme activity, absorbance", "conditions": "pH 6.9", "IC50": "23.4 µM"}
{"SMILES": "COc1cc(C2Oc3cc([C@H]4Oc5cc(O)cc(O)c5C(=O)[C@@H]4O)ccc3OC2CO)ccc1O (some centres unmarked)", "target": "SQLE", "test": "enzyme activity, radiometric", "IC50": "1.88 µM"}
{"SMILES": "CC1CN(C(=O)Nc2ccc(Cl)c(Cl)c2)CCN1c1ccnc(Nc2ccc(Cl)cc2)n1 (centres unmarked)", "target": "MAL12", "test": "enzyme activity, absorbance", "conditions": "pH 6.9", "IC50": "2.41 µM"}
{"SMILES": "CC(=O)C1=C(C)n2c(=O)c3ccccc3c(=O)n2C1c1cn(-c2ccccc2)nc1-c1ccccc1 (centres unmarked)", "target": "MAL12", "test": "enzyme activity, absorbance", "IC50": "15.4 µM"}
{"SMILES": "Nc1ccn(C[C@@H](CO)OCP(=O)(O)O)c(=O)n1", "target": "Solute carrier family 22 member 6 (SLC22A6, Homo sapiens, UniProt Q4U2R8, N439A)", "test": "transporter uptake, fluorescence", "IC50": "225 µM"}
{"SMILES": "CCCOc1ccc2c(c1)O/C(=C\\c1ccc(OC(C)(C)C(=O)O)c(C)c1)C2=O", "target": "FABP1", "test": "cell-free assay, fluorescence", "conditions": "pH 7.4", "IC50": "5.8 µM"}
{"SMILES": "NC/C(=C\\F)COc1cccc(Cn2c(=S)[nH]c(=O)c3[nH]cnc32)c1", "target": "Amine oxidase [flavin-containing] A (MAOA, Homo sapiens, UniProt P21397)", "test": "enzyme activity", "IC50": "> 30 µM"}
{"SMILES": "Cc1cc(/C=C2\\Oc3cc(OCCC(C)C)ccc3C2=O)cc(C)c1OC(C)(C)C(=O)O", "target": "FABP1", "test": "cell-free assay, fluorescence", "conditions": "pH 7.4", "IC50": "9.6 µM"}
{"SMILES": "NS(=O)(=O)c1ccc(-n2nc(C(=O)NN=Cc3ccccc3O)cc2-c2ccccc2)cc1", "target": "Focal adhesion kinase 1 (PTK2, Homo sapiens, UniProt Q05397)", "test": "enzyme activity, ELISA", "IC50": "15.9 µM"}
{"SMILES": "C[C@H]1CN(C(=O)Nc2ccc(C(F)(F)F)cc2)CCN1c1ccnc(Nc2ccc(Br)cc2)n1", "target": "MAL12", "test": "enzyme activity, absorbance", "conditions": "pH 6.9", "IC50": "1.59 µM"}
{"SMILES": "OCCN1CCN(CCCN2c3ccccc3Sc3ccc(C(F)(F)F)cc32)CC1", "target": "SQLE", "test": "enzyme activity, absorbance", "conditions": "pH 7.4, with preincubation", "IC50": "12.3 µM"}
{"SMILES": "Cc1ccc(NC(=O)N2CCN(c3ccnc(Nc4ccc(Cl)cc4)n3)[C@@H](C)C2)cc1", "target": "MAL12", "test": "enzyme activity, absorbance", "conditions": "pH 6.9", "IC50": "2.42 µM"}
{"SMILES": "CCCOc1ccc2c(c1)O/C(=C\\c1ccc(OCC(=O)O)cc1)C2=O", "target": "FABP1", "test": "cell-free assay, fluorescence", "conditions": "pH 7.4", "IC50": "14.6 µM"}
